# From ChEMBL document CHEMBL1140700, “Substituted pyrazoles as hepatoselective HMG-CoA reductase inhibitors: discovery of (3R,5R)-7-[2-(4-fluoro-phenyl)-4-isopropyl-5-(4-methyl-benzylcarbamoyl)-2H-pyrazol-3-yl]-3,5-dihydroxyheptanoic acid (PF-3052334) as a candidate for the treatment of hypercholesterolemia” (J Med Chem, 2008)
# Assays:
# L6 = test: Inhibition of cholesterol synthesis in rat L6 cells; assay type: functional, cell-based
# Hepatocyte [1] = test: Ratio of IC50 for cholesterol synthesis in rat myocytes to rat hepatocytes; assay type: functional
# Hepatocyte [2] = test: Inhibition of cholesterol synthesis in rat hepatocytes; assay type: functional, cell-based
# Summary of the method: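 Frozen rat hepatocytes on collagen-coated wells, 10^5 cells/well, grown 24 h in DMEM/10% FBS/10 mM HEPES. Compound preincubation 4 h, then 1 µCi/mL 14C acetic acid for 4 h more.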
# [3] = biological target: T1, 3-hydroxy-3-methylglutaryl-coenzyme A reductase (Rattus norvegicus, UniProt P51639); test: Inhibition of HMG-CoA reductase in Sprague-Dawley rat liver microsomes; parameters: species or system Microsome
# T1 sequence (P51639 whole entry): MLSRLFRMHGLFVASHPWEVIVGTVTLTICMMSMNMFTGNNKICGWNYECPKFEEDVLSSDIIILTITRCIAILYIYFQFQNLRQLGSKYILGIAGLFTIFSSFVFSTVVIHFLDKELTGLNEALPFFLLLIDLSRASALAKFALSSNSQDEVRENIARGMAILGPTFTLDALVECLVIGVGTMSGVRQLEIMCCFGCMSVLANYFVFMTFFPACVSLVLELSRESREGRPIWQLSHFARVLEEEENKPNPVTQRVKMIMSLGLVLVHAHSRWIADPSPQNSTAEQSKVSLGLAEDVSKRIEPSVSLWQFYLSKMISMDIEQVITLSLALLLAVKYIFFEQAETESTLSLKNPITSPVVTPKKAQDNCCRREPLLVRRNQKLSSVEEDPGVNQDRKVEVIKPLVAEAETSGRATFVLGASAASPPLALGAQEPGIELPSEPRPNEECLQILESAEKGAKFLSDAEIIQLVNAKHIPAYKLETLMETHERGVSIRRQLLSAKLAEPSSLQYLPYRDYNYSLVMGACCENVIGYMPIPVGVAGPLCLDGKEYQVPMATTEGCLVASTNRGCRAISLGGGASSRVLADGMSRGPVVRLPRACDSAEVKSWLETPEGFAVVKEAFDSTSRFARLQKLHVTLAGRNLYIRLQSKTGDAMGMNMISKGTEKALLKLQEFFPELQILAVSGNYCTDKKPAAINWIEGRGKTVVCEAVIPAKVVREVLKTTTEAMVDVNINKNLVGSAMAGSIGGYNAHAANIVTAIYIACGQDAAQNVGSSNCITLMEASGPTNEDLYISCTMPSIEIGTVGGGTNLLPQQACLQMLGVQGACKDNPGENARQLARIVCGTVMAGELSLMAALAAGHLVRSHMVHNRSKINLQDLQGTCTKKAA
# Summary of the method: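 Rat liver microsomes (35 µg/mL) in 100 mM NaH2PO4, 10 mM imidazole, 10 mM EDTA, preincubated with compound in DMSO 0.5 h on ice; 14C-HMG-CoA (0.024 µCi) with 15 mM NADPH and 25 mM DTT added, 0.75 h at 37 °C. Stopped with HCl, lactonized to mevalonolactone, anion-exchange resin separation, scintillation counting; IC50 by curve fit.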
# Syrian golden hamster [4] = test: Inhibition of cholesterol synthesis in Goldern Syrian hamster blood at 10 mg/kg, po after 2 to 4 hrs relative to control; assay type: functional; conditions: Mesocricetus auratus, read-out: Inhibition
# Summary of the method: (§1)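 Hamsters on chow with 2.5% cholestyramine from 3 days prior; oral gavage of vehicle or compound (10 mpk), n = 8/group. At 2 h (2–4 h arm) or 4 h (4–6 h arm) postdose, i.p. 80 µCi 14C sodium acetate in 0.9% NaCl; euthanized 2 h later, cardiac blood, plasma saponified and extracted, 14C cholesterol counted; % change vs untreated controls.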
# Cavia porcellus [5] = test: Reduction of LDL level in chow fed Hartley guinea pig serum at 20 mg/kg/day, po for 7 days relative to rosuvastatin; assay type: functional, Hartely; parameters: scale not given: the % may be the effect or the level left
# Summary of the method: (§2)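 Male Hartley guinea pigs (300–500 g) on chow diet 5025, acclimated ≥1 week; vehicle or compound suspension by daily oral gavage at 10 or 20 mpk (n = 8/group) for 7 days; sacrificed 2 h after final dose; LDL cholesterol as mean % change from vehicle group.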
# Syrian golden hamster [6] = test: Inhibition of cholesterol synthesis in Golden Syrian hamster blood at 10 mg/kg, po after 4 to 6 hrs relative to control; assay type: functional; conditions: Mesocricetus auratus, read-out: Inhibition; summary of the method: as §1
# Cavia porcellus [7] = test: Reduction of LDL level in chow fed Hartley guinea pig serum at 10 mg/kg/day, po for 7 days relative to rosuvastatin; assay type: functional, Hartely; parameters: scale not given: the % may be the effect or the level left; conditions: in the assay text read “20 mg/kg/day” for “10 mg/kg/day”; summary of the method: as §2
# Cavia porcellus [8] = test: Reduction of LDL level in po dosed Hartley guinea pig plasma after 7 days; assay type: functional; conditions: Hartely, 168 h
# [9] = Lipophilicity, log P of the compound; assay type: physicochemical; conditions: octanol/water
Structure (SMILES),IC50 [3] [nM],LogP [9],IC50 (L6) [µM],Ratio IC50 (Hepatocyte [1]),IC50 (Hepatocyte [2]) [nM],% change in cholesterol synthesis vs control at 10 mg/kg (Syrian golden hamster [4]) [%],Activity (Cavia porcellus [5]) [%],Percent change in cholesterol synthesis vs control at 10 mg/kg (Syrian golden hamster [6]) [%],Activity (Cavia porcellus [7]) [%],ED50 (Cavia porcellus [8]) [mg/kg]
CC(C)c1c(C(=O)N(C)[C@@H](C)c2ccccc2)nn(-c2ccc(F)cc2)c1CC[C@@H](O)C[C@@H](O)CC(=O)O,–,–,41,–,3.5,–,–,–,–,–
CC(C)c1c(C(=O)N2CCCC2c2ccccc2)nn(-c2ccc(F)cc2)c1CC[C@@H](O)C[C@@H](O)CC(=O)O (stereo partly specified),7.3,–,0.13,–,4,–,–,–,–,–
CC(C)c1c(C(=O)N2CCCC(c3ccccc3)C2)nn(-c2ccc(F)cc2)c1CC[C@@H](O)C[C@@H](O)CC(=O)O (stereo partly specified),1.5,–,0.68,–,0.4,-80,–,-15,–,–
CC(C)c1c(C(=O)N2CCC[C@H](c3ccccc3)C2)nn(-c2ccc(F)cc2)c1CC[C@@H](O)C[C@@H](O)CC(=O)O,2,–,–,–,0.3,-78,–,–,–,–
COc1ccc(CNC(=O)c2nn(-c3ccc(F)cc3)c(CC[C@@H](O)C[C@@H](O)CC(=O)O)c2C(C)C)cc1,2.8,–,0.46,–,0.4,–,–,–,–,–
CC(C)c1c(C(=O)NCc2cccc(C#N)c2)nn(-c2ccc(F)cc2)c1CC[C@@H](O)C[C@@H](O)CC(=O)O,2.2,–,2.4,–,1.4,–,–,–,–,–
CC(C)c1c(CC[C@@H](O)C[C@@H](O)CC(=O)O)nn(-c2ccc(F)cc2)c1C(=O)NCc1ccccc1,520,–,–,–,–,–,–,–,–,–
CC(C)c1c(C(=O)NCc2ccc(C(=O)N(C)C)cc2)nn(-c2ccc(F)cc2)c1CC[C@@H](O)C[C@@H](O)CC(=O)O,25,–,21,–,23,–,–,–,–,–
CC(C)c1c(C(=O)N2CCCCC2c2ccccc2)nn(-c2ccc(F)cc2)c1CC[C@@H](O)C[C@@H](O)CC(=O)O (stereo partly specified),6.1,–,0.33,–,1.1,–,–,–,–,–
CC(C)c1c(C(=O)N(C)[C@H](C)c2ccccc2)nn(-c2ccc(F)cc2)c1CC[C@@H](O)C[C@@H](O)CC(=O)[O-].[Na+],–,–,1.9,–,0.3,-62,–,-10,-11,–
CC(C)c1c(C(=O)NCc2ccccc2)nn(-c2ccc(F)cc2)c1CC[C@@H](O)C[C@@H](O)CC(=O)O,4.7,–,0.1,–,0.3,–,–,–,–,–
COCc1c(C(C)C)nc(C(C)C)c(/C=C/[C@@H](O)C[C@@H](O)CC(=O)O)c1-c1ccc(F)cc1 [CERIVASTATIN],–,–,0.003,–,1.7,–,–,–,–,–
CC[C@H](C)C(=O)O[C@H]1C[C@H](O)C=C2C=C[C@H](C)[C@H](CC[C@@H](O)C[C@@H](O)CC(=O)O)[C@H]21 [PRAVASTATIN],13,-0.67,7.6,450,17,–,–,–,–,100
CC(C)c1nc(N(C)S(C)(=O)=O)nc(-c2ccc(F)cc2)c1/C=C/[C@@H](O)C[C@@H](O)CC(=O)O [ROSUVASTATIN],3.1,–,0.25,830,0.3,-76,-42,-46,–,9.3

# The next lines start with results.
IC50 [3] [nM],LogP [9],Structure (SMILES),IC50 (L6) [µM],Ratio IC50 (Hepatocyte [1]),IC50 (Hepatocyte [2]) [nM],% change in cholesterol synthesis vs control at 10 mg/kg (Syrian golden hamster [4]) [%],Activity (Cavia porcellus [5]) [%],Percent change in cholesterol synthesis vs control at 10 mg/kg (Syrian golden hamster [6]) [%],Activity (Cavia porcellus [7]) [%],ED50 (Cavia porcellus [8]) [mg/kg]
6.1,–,Cc1cccc(CN(C)C(=O)c2nn(-c3ccc(F)cc3)c(CC[C@@H](O)C[C@@H](O)CC(=O)[O-])c2C(C)C)c1.[Na+],4.8,8000,0.6,-72,-15,–,–,–
7,–,CC(C)c1c(C(=O)N(C)Cc2ccc(F)cc2F)nn(-c2ccc(F)cc2)c1CC[C@@H](O)C[C@@H](O)CC(=O)[O-].[Na+],4.4,2100,2.1,-82,-32,-17,–,–
9,–,CC(C)c1c(C(=O)N(C)Cc2cccc(F)c2F)nn(-c2ccc(F)cc2)c1CC[C@@H](O)C[C@@H](O)CC(=O)[O-].[Na+],5.7,9500,0.6,-81,-45,-22,–,–
7,–,COCc1cccc(CNC(=O)c2nn(-c3ccc(F)cc3)c(CC[C@@H](O)C[C@@H](O)CC(=O)[O-])c2C(C)C)c1.[Na+],1.8,2600,0.7,-71,-42,-19,–,–
9.9,–,Cc1ccc(CN(C)C(=O)c2nn(-c3ccc(F)cc3)c(CC[C@@H](O)C[C@@H](O)CC(=O)O)c2C(C)C)cc1,4,–,1.8,–,–,–,–,–
4.8,–,CC(C)c1c(C(=O)N(C)Cc2ccccc2F)nn(-c2ccc(F)cc2)c1CC[C@@H](O)C[C@@H](O)CC(=O)O,17,–,0.5,-69,–,-30,–,–
3.8,–,CCN(Cc1ccccc1)C(=O)c1nn(-c2ccc(F)cc2)c(CC[C@@H](O)C[C@@H](O)CC(=O)O)c1C(C)C,4.4,–,5.5,–,–,–,–,–
3.9,–,CC(C)c1c(C(=O)N(C)Cc2cccc(F)c2)nn(-c2ccc(F)cc2)c1CC[C@@H](O)C[C@@H](O)CC(=O)O,6,–,0.2,-65,–,–,–,–
9.8,–,CC(C)c1c(C(=O)N(Cc2ccccc2)C(C)C)nn(-c2ccc(F)cc2)c1CC[C@@H](O)C[C@@H](O)CC(=O)O,9.8,–,10,–,–,–,–,–
6.6,–,CC(C)c1c(C(=O)N(C)Cc2ccc(F)cc2)nn(-c2ccc(F)cc2)c1CC[C@@H](O)C[C@@H](O)CC(=O)O,6,–,0.5,-71,–,–,–,–
12,–,COc1ccc(CN(C)C(=O)c2nn(-c3ccc(F)cc3)c(CC[C@@H](O)C[C@@H](O)CC(=O)O)c2C(C)C)cc1,5.8,–,0.3,-57,–,–,–,–
3.8,–,CC(C)c1c(C(=O)NCc2ccc(F)cc2)nn(-c2ccc(F)cc2)c1CC[C@@H](O)C[C@@H](O)CC(=O)O,0.49,–,0.7,–,–,–,–,–
1.9,–,Cc1ccc(CNC(=O)c2nn(-c3ccc(F)cc3)c(CC[C@@H](O)C[C@@H](O)CC(=O)[O-])c2C(C)C)cc1.[Na+],0.73,810,0.9,-74,-41,-15,–,3.6
5.9,–,CC(C)c1c(C(=O)N(C)Cc2ccccc2)nn(-c2ccc(F)cc2)c1CC[C@@H](O)C[C@@H](O)CC(=O)[O-].[Na+],3.1,16000,0.2,-61,-20,-16,–,–
